This note sets out measurements from ChEMBL document CHEMBL1133006, “Synthesis and evaluation of several new (2-chloroethyl)nitrosocarbamates as potential anticancer agents” (J Med Chem, 2000).

Values after ≈ are worked out from the molar mass of the structure shown.

Experiment [1] deals with SNB-7. The experiment in a line: In vitro cytotoxicity was evaluated againstCNS SNB-7 cells. Type of experiment: functional, cell-based. The settings on record: Homo sapiens. The essentials:
(§1)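 Cells dispersed with trypsin/EDTA, suspended at 5 × 10⁴/mL and seeded in 96-well plates. Compounds dissolved in 100% DMSO, diluted in complete medium and added in 100-µL samples, eight replicate wells per concentration. Controls were mock, vehicle (DMSO in medium) and doxorubicin 200 µM. Incubation 72 h, read by XTT or neutral red uptake, IC₅₀ calculated in µM.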

In experiment [2] the test system is NCI-H23. The experiment in a line: In vitro cytotoxicity was evaluated against lung NCI-H23 cells; 1 x 10E1. In kind it is functional, cell-based. As to conditions: Homo sapiens. The essentials:
as §1

Experiment [3] deals with DLD-1 (Homo sapiens). The experiment in a line: In vitro cytotoxicity was evaluated against colon DLD-1 cells; 1 x 10E1.
The test system of experiment [4] is CAKI-1 (Homo sapiens). Nature of the experiment: In vitro cytotoxicity was evaluated against renal CAKI-1 cells; 3 x 10E1.
Experiment [5] concerns SK-MEL-28 (Homo sapiens). Nature of the experiment: In vitro cytotoxicity was evaluated against melanoma SK-MEL-28 cells; 2 x 10E1.
Experiment [6] concerns NCI-H23. Nature of the experiment: In vitro cytotoxicity was evaluated against lung NCI-H23 cells; 3 x 10E1. Type of experiment: functional, cell-based. As to conditions: Homo sapiens. Summed up:
as §1

For experiment [7], the system named is SNB-7. Nature of the experiment: In vitro cytotoxicity was evaluated againstCNS SNB-7 cells; 3 x 10E1. In kind it is functional, cell-based. The settings on record: Homo sapiens. Summed up:
as §1

For experiment [8], the system named is DLD-1 (Homo sapiens). The experiment in a line: In vitro cytotoxicity was evaluated against colon DLD-1 cells; 3 x 10E1.
For experiment [9], the system named is SK-MEL-28 (Homo sapiens). The experiment in a line: In vitro cytotoxicity was evaluated against melanoma SK-MEL-28 cells; 3 x 10E1.
Experiment [10] relates to NCI-H23. The experiment in a line: In vitro cytotoxicity was evaluated against lung NCI-H23 cells. Type of experiment: functional, cell-based. The settings on record: Homo sapiens. Summed up: as §1
Experiment [11] deals with DLD-1 (Homo sapiens). Nature of the experiment: In vitro cytotoxicity was evaluated against colon DLD-1 cells.
For experiment [12], the system named is CAKI-1 (Homo sapiens). The experiment in a line: In vitro cytotoxicity was evaluated against renal CAKI-1 cells.
Experiment [13] deals with SK-MEL-28 (Homo sapiens). The experiment in a line: In vitro cytotoxicity was evaluated against melanoma SK-MEL-28 cells.
For experiment [14], the system named is DLD-1. Nature of the experiment: In vitro cytotoxicity was evaluated against colon DLD-1 cells; 4 x 10E1. In kind it is functional, cell-based. As to conditions: Homo sapiens. Summed up:
as §1

Experiment [15] is filed under the species Mus sp. Nature of the experiment: Difference in the median of times poststaging for tumors of the treated (T) groups to double in mass twice compared to the median of the control (C) group. In kind it is functional. Summed up: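 M5076 sarcoma, 5 × 10⁶ cells implanted sc in B6C3F₁ mice (implantation = day 0). Compound given ip on days 10-14 at optimal dosage (≤LD10). T-C is the difference in median time after staging for treated versus control tumors to double in mass twice, in days.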

Experiment [16] concerns Mus sp. The experiment in a line: Antitumor activity against subcutaneously implanted M5076 murine sarcoma in B6C3F1 mice (5x10E6) at 12.5 mg/kg on day 10 to 14, expressed tumor-free surv/total; 0/5. In kind it is functional. As to conditions: route subcutaneous. Summed up:
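B6C3F1 mice got 5 × 10⁶ M5076 sarcoma cells sc (implant day = day 0). Drug was given ip at 12.5 mg/kg/dose on days 10-14, 5 mice per group. Tumor-free survivors/total were recorded. T-C was the difference in median time after staging for tumors to double in mass twice, treated versus control.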

Experiment [17] concerns P388. The experiment in a line: Antitumor activity was measured by % increase in life span (ILS) of CD2F1 mice implanted with P388 murine leukemia cell at a dose of 25 mg/kg. Type of experiment: functional, Mus sp. The settings on record: Mus musculus.
For experiment [18], the system named is P388. The experiment in a line: Antitumor activity measured by % increase in life span (ILS) of CD2F1 mice implanted with murine leukemia cells expressed as net log cell kill. Type of experiment: functional, Mus sp.
The subject of experiment [19] is P388. Nature of the experiment: Antitumor activity against intraperitoneally implanted P388 murine leukemia in CD2F1 mice with 10E6 at 25 mg/kg on day 1, expressed tumor-free surv/total;0/5. Type of experiment: functional, Mus sp. The settings on record: route intraperitoneal.
The subject of experiment [20] is DLD-1 (Homo sapiens). The experiment in a line: In vitro cytotoxicity was evaluated against colon DLD-1 cells; 2 x 10E1.
Experiment [21] deals with CAKI-1 (Homo sapiens). The experiment in a line: In vitro cytotoxicity was evaluated against renal CAKI-1 cells; 2 x 10E1.
For experiment [22], the system named is SK-MEL-28 (Homo sapiens). The experiment in a line: In vitro cytotoxicity was evaluated against melanoma SK-MEL-28 cells; 1 x 10e1; 1 x 10E1.
The subject of experiment [23] is SNB-7. Nature of the experiment: In vitro cytotoxicity was evaluated againstCNS SNB-7 cells; 1 x 10E1. Type of experiment: functional, cell-based. As to conditions: Homo sapiens. The essentials: as §1
For experiment [24], the system named is SK-MEL-28. Nature of the experiment: In vitro cytotoxicity was evaluated against melanoma SK-MEL-28 cells; […]. Type of experiment: functional, cell-based. The settings on record: Homo sapiens. The essentials:
as §1

For experiment [25], the system named is CAKI-1 (Homo sapiens). Nature of the experiment: In vitro cytotoxicity was evaluated against renal CAKI-1 cells; […].
The next experiment has as its system CAKI-1. The experiment in a line: In vitro cytotoxicity was evaluated against renal CAKI-1 cells; 3 x 10E1. In kind it is functional, cell-based. The settings on record: Homo sapiens. The essentials:
as §1

Experiment [26] deals with DLD-1. Nature of the experiment: In vitro cytotoxicity was evaluated against colon DLD-1 cells; 2 x 10E1. In kind it is functional, cell-based. As to conditions: Homo sapiens. Summed up: as §1
Experiment [27] deals with SK-MEL-28. The experiment in a line: In vitro cytotoxicity was evaluated against melanoma SK-MEL-28 cells; 1 x 10E1. In kind it is functional, cell-based. As to conditions: Homo sapiens. The essentials:
as §1

One may read the IC50 as the concentration that gives 50% inhibition. For `CC(=O)Oc1ccccc1COC(=O)N(CCCl)N=O`, the IC50 with SNB-7 [1] was 6 µg/mL (≈ 20 µM); with NCI-H23 [2] it was 10 µg/mL; with DLD-1 (Homo sapiens) [3] it was 10 µg/mL (≈ 33.3 µM); with CAKI-1 (Homo sapiens) [4], 30 µg/mL (≈ 99.8 µM); in the experiment on SK-MEL-28 (Homo sapiens) [5] it was 20 µg/mL (≈ 66.5 µM).

Regarding `O=NN(CCCl)C(=O)Oc1cccnc1`, the half-maximal inhibitory concentration (IC50) with NCI-H23 [6], with SNB-7 [7], in the experiment with DLD-1 (Homo sapiens) [8], in the experiment on CAKI-1 (Homo sapiens) [4] and in the experiment with SK-MEL-28 (Homo sapiens) [9] was above 30 µg/mL throughout.

Consider `O=NN(CCCl)C(=O)OCc1ccc([N+](=O)[O-])cc1`, for which the IC50 stood at 1 µg/mL (≈ 3.48 µM) in the experiment on NCI-H23 [10]; 1 µg/mL (≈ 3.48 µM) in the experiment on SNB-7 [1]; 5 µg/mL with DLD-1 (Homo sapiens) [11]; 3 µg/mL in the experiment on CAKI-1 (Homo sapiens) [12]; 1 µg/mL in the experiment with SK-MEL-28 (Homo sapiens) [13].

Consider `O=NN(CCCl)C(=O)Oc1cncnc1`, for which the IC50 in the experiment with DLD-1 [14] worked out at 40 µg/mL (≈ 173 µM); in the experiment with NCI-H23 [10], 2 µg/mL (≈ 8.67 µM); with SNB-7 [1], 6 µg/mL (≈ 26 µM); in the experiment on CAKI-1 (Homo sapiens) [12], 6 µg/mL; in the experiment on SK-MEL-28 (Homo sapiens) [9], 30 µg/mL (≈ 130 µM).

The term ILS denotes how much longer treated animals lived than controls. On to `CC(=O)Oc1ccc(COC(=O)N(CCCl)N=O)cc1`, for which the T-C in the experiment listed under Mus sp. [15] was 3. Further, the Survivial / total in the experiment on Mus sp. [16] and in the experiment with P388 [19] was 0 throughout. The IC50 in the experiment on NCI-H23 [10] stood at 6 µg/mL (≈ 20 µM); with SNB-7 [7], 30 µg/mL (≈ 99.8 µM); in the experiment with DLD-1 (Homo sapiens) [20], 20 µg/mL (≈ 66.5 µM); in the experiment on CAKI-1 (Homo sapiens) [21], 20 µg/mL (≈ 66.5 µM); in the experiment on SK-MEL-28 (Homo sapiens) [22], 10 µg/mL (≈ 33.3 µM). The same compound gave an ILS at 25 mg/kg in the experiment on P388 [17] of 4%. Also, in the experiment on P388 [18], the “Net log cell kill” value was -0.3.

For the compound `Nc1ccn([C@@H]2O[C@H](CO)[C@@H](O)[C@@H]2O)c(=O)n1` [CYTARABINE], the IC50 was 1000 nM in the experiment with SNB-7 [23] (read-out: IC50); 1000 nM in the experiment with NCI-H23 [2] (read-out: IC50); above 5000 nM with DLD-1 (Homo sapiens) [11]; above 5000 nM in the experiment with CAKI-1 (Homo sapiens) [12]; 1000 nM in the experiment on SK-MEL-28 (Homo sapiens) [13].

For `O=NN(CCCl)C(=O)OCc1ccccc1[N+](=O)[O-]`, the IC50 in the experiment on NCI-H23 [10] worked out at 3 µg/mL (≈ 10.4 µM); with SNB-7 [1] it was 1 µg/mL (≈ 3.48 µM); with SK-MEL-28 [24], 40 µg/mL (≈ 139 µM); with DLD-1 (Homo sapiens) [11], 6 µg/mL; in the experiment with CAKI-1 (Homo sapiens) [25] it was 40 µg/mL (≈ 139 µM).

Take `CC(=O)OCC1OC(OC(=O)N(CCCl)N=O)C(OC(C)=O)C(OC(C)=O)C1OC(C)=O` (stereo not given): the IC50 in the experiment on CAKI-1 is above 30 µg/mL; in the experiment with DLD-1 [26], 20 µg/mL (≈ 41.4 µM); with NCI-H23 [10], 3 µg/mL (≈ 6.21 µM); with SK-MEL-28 [27], 10 µg/mL (≈ 20.7 µM); in the experiment with SNB-7 [23], 10 µg/mL.
